Sampled rows, rich in hits. Any-hit rate of the full collection: about 2.3%.
TRPC6 act = mouse TRPC6 channel activators, primary screen, cell-based, HEK293, membrane potential dye; 310,000 tested, 0.13% active; AID 2550, 2010; Short transient receptor potential channel 6 (Mus musculus), Q61143; B-score at 10 µM; HEK293-TRPC6 membrane potential dye fluorescence; stronger effect = higher value;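 active = B-score of the integrated fluorescence ratio above library mean plus 3 SD, and starting fluorescence ratio within library mean plus 5 SD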;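 note: higher score means more depolarization so channel activation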
TRPC6 inhibitor = mouse TRPC6 channel inhibitors, primary screen, cell-based, HEK293, membrane potential dye | B-score at 10 µM | ACh-evoked depolarization; stronger effect = lower value | Short transient receptor potential channel 6 (Mus musculus), Q61143 | 310,000 tested, 1.1% active;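 active = B-score under library mean minus 3 SD, initial fluorescence not abnormally high, positive integrated signal ratio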;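 note: B-score derived from integrated fluorescence ratio over the kinetic read; more negative B-score means stronger inhibition of depolarization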
TRPC4 agonist = activators of mouse TRPC4 channel, primary screen, Fluo4 calcium, HEK293 TRPC4beta/mu-opioid cells | Fluo4 calcium fluorescence; stronger effect = higher value | AID 2237, 2010 | Short transient receptor potential channel 4 (Mus musculus), Q9QUQ5 | B-score at 10 µM | 310,000 tested, 0.49% active;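 active = B-score above 5 SD of library B-scores, and initial fluorescence ratio not above library mean plus 5 SD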;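 note: positive B-score marks a calcium rise read as TRPC4 activation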
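Assay system: HEK293 cells stably co-expressing mouse TRPC4beta and mu-opioid receptor / Timing: Fluo4 dye loading 45 min at room temperature, 110 s recording / Signal: Fluo4 calcium-sensitive dye fluorescence, kinetic, 1 Hz baseline / Read-out: integrated baseline-normalised fluorescence ratio, converted to per-well B score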
TRPC4 PAM = positive allosteric modulators of TRPC4, primary screen, cell-based, mouse TRPC4beta, HEK293 mu-opioid, Fluo-4 calcium; DAMGO EC20, Fluo-4 Ca2+ flux; stronger effect = higher value; 310,000 tested, 0.42% active; Short transient receptor potential channel 4 (Mus musculus), Q9QUQ5; B-score at 10 µM;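 active = B-score of calcium response area above 5 SD of library B-scores, with initial fluorescence ratio within 5 SD of library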;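 note: B-score of integrated fluorescence ratio over time as area under calcium response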
TRPC4 inh = inhibitors of mouse TRPC4 channel, primary screen, Fluo4 calcium, HEK293 TRPC4beta/mu-opioid cells | 300,000 tested, 0.39% active | DAMGO-evoked Fluo4 calcium flux; stronger effect = lower value | B-score at 10 µM;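 active = B-score over 3 SD under the library average, no early fluorescence shift, positive overall ratio signal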
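Assay system: TRPC4beta/mu-opioid receptor HEK293 cell line; compound dosing: single concentration per test compound; detection: Fluo4 Ca2+ flux fluorescence; evaluation: per-well B score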
* = called active by the depositor; i = inactive.

SMILES	TRPC6 act	TRPC6 inhibitor	TRPC4 agonist	TRPC4 PAM	TRPC4 inh
COc1ccc(C2C(C(=O)N3CCN(C)CC3)c3cc(OC)c(OC)cc3C(=O)N2C)cc1 (stereo not given)	i	i	i	i	i
CCCCCc1ccc(OCCOCCn2c[n+](C)c3ccccc32)c(CCCCC)c1	i	i	51*	i	i
CC(C)C(=O)Nc1ccc(C(=O)Nc2nnc(C(C)(C)C)s2)cc1	i	i	i	i	-6*
Cc1ccc(-n2cc(CNC(C)Cn3cncn3)c(-c3ccc(F)cc3)n2)cc1 (stereo not given)	i	i	64*	i	i
COc1ccccc1CNS(=O)(=O)c1ccc(-c2cnc(C3CC3)o2)cc1	i	i	i	i	i
CCn1c(C)cc(/C=C2/SC(=S)NC2=O)c1C	i	i	i	i	i
CCc1cc2cc(C(=O)Nc3ccc(C)cc3)sc2s1	i	i	i	i	i
O=S(=O)(Cc1ccccc1)N1CCC(c2nc(-c3cccs3)no2)CC1	i	i	i	17*	i
O=c1[nH]ncc(N2CCCC2)c1Cl	i	i	i	i	i
O=c1c2ccccc2oc2cc(NCCCN3CCOCC3)ccc12	i	i	i	i	i
COc1cccc(CN2CCNC(=O)C2CC(=O)NCCN2CCCCC2=O)c1 (stereo not given)	i	i	i	i	i
Clc1ccc(-c2c[n+]3c(n2-c2ccccc2)SCC3)cc1	i	i	i	i	i
CC(=O)NC(CC(=O)NCC(c1ccco1)N(C)C)c1ccccc1 (stereo not given)	i	i	92*	i	i
COc1ccc(C(=O)NCCS(=O)(=O)N2CCc3ccccc3C2)cc1	i	i	i	i	i
Brc1ccc(C[n+]2ccccc2)cc1	i	i	i	i	i
C/C(Cc1ccccc1)=N\NC(=O)CNC(=O)COc1cccc(C)c1	i	i	80*	i	i
Cc1ccc(SCCOCCN2CCc3ccccc3C2)cc1	i	i	i	i	i
COC(=O)[C@@]12CCCN1[C@H](c1ccc(-c3ccccc3)cc1)[C@H]1C(=O)N(C)C(=O)[C@H]12	i	i	i	i	i
COc1ccc(C2CC2/C(=N/O)c2ccccc2)cc1 (stereo not given)	i	i	i	i	-8*
O=C(NNS(=O)(=O)c1ccc(F)cc1F)c1csc(-c2cccnc2)n1	i	i	i	i	i
Cn1c(=O)c2c(nc(N3CCCCCC3)n2CC(O)COc2ccccc2)n(C)c1=O (stereo not given)	i	i	i	i	i
Cc1ccc(S(=O)(=O)NCCCNS(=O)(=O)c2ccccc2[N+](=O)[O-])cc1	i	i	i	i	i
CC1(C)C(=O)OC(C(=O)c2ccc(C(C)(C)C)cc2)C(C)(C)C1=O (stereo not given)	i	i	i	13*	i
CCCN(CCC)CCNC(=O)CCC(=O)Nc1ccc2nc(N3CCOCC3)cc(C)c2c1	i	i	97*	i	i
CCCCN1C2=NCCCN2c2cc(C)c(C)cc21	i	i	i	i	-7*
SMILES	TRPC6 act	TRPC6 inhibitor	TRPC4 agonist	TRPC4 PAM	TRPC4 inh
CCCCn1c(SCC(=O)OCC)nc2c(sc(=S)n2-c2ccccc2OC)c1=O	i	i	i	i	-6*
COc1cc(NS(=O)(=O)c2ccc(NC(=O)CCC(=O)O)cc2)nc(OC)n1	i	i	i	10*	i
CCN1C(N(C)CCc2cccs2)=N[C@@H](c2ccccc2)C(C(=O)OC)=C1C	i	i	i	i	-5*
COc1ccc(N2CCN(Cc3nc4ccccc4n3C)CC2)cc1	i	i	124*	i	i
CN(C)C(CNC(=O)CCc1c[nH]c2ccccc12)c1ccccc1 (stereo not given)	i	i	138*	i	i
C[C@@H]1CN(C(=O)c2nc3ccc(Cl)cn3c2CNCC[C@@H]2C[C@@H]3C=C[C@H]2C3)C[C@H](C)O1	i	i	i	i	i
O=[N+]([O-])c1ccc(N2CCN(CCO)CC2)c2ncccc12	i	i	56*	21*	i
CCn1c(C)nc2cc(C(=O)N/N=C/c3ccc(O)c(O)c3O)ccc21	i	i	i	14*	i
Cc1ccc(OCC(=O)N(C)CCc2ccccn2)cc1	i	i	89*	i	i
COc1ccc(NS(=O)(=O)c2cccc(C(=O)NCC(c3ccco3)N(C)C)c2)cc1 (stereo not given)	i	i	i	i	i
Cc1ccc(-n2c(SCC(=O)Nc3cccc(S(=O)(=O)NC4=NCCCCC4)c3)nc3ccccc3c2=O)cc1	i	i	72*	i	i
COC(=O)c1cccc(NC(=S)Nc2cccc(Cl)c2Cl)c1	i	i	i	i	-6*
CN(C)C(CNc1ncnc2sc3c(c12)CCCC3)c1ccco1 (stereo not given)	i	i	121*	i	i
COc1ccc(NC(=O)COc2cccc(-n3cnnn3)c2)cc1	i	i	i	i	i
CN(C)CCN(C(=O)c1ccc(Br)s1)c1nc2cc3c(cc2s1)OCCO3	i	i	i	i	i
c1ccc2c(NCC3CCCO3)nc(N3CCCCC3)nc2c1 (stereo not given)	i	i	i	i	i
Cc1cc(Br)ccc1OCC(=O)NNC(=O)c1cnccn1	i	i	i	i	i
CN(C)CCCOc1cccc(Oc2ccccc2)c1	i	i	i	12*	i
COc1ccccc1CN1CC(C(=O)NCc2cc(F)cc(C(F)(F)F)c2)CCC1=O (stereo not given)	i	i	i	i	i
COCCCn1c(=N)c(C(=O)NCC2CCCO2)cc2c(=O)n3ccccc3nc21 (stereo not given)	i	i	i	i	i
CCCOc1cc(C)c(S(=O)(=O)n2ccc(C)n2)cc1C	i	i	i	13*	i
Cc1ccc(N(C(=O)CNC(=O)c2ccco2)C(C(=O)NC2CCCC2)c2cccnc2)cc1F (stereo not given)	i	i	i	i	i
